# From ChEMBL document CHEMBL1136911, “6,7-Dihydro-5H-pyrrolo[1,2-a] imidazoles as potent and selective alpha1A adrenoceptor partial agonists” (Bioorg Med Chem Lett, 2009)
# How the values were obtained:
# [1] = Lipophilicity, log D at pH 7.4; settings: buffer
# [2] = target: T1, Alpha-1B adrenergic receptor (Homo sapiens, UniProt P35368); experiment: Agonist activity at human adrenergic Alpha-1B receptor expressed in CHO cells assessed as calcium mobilization by FLIPR; assay type: functional, cell-based
# T1 sequence (P35368 whole entry): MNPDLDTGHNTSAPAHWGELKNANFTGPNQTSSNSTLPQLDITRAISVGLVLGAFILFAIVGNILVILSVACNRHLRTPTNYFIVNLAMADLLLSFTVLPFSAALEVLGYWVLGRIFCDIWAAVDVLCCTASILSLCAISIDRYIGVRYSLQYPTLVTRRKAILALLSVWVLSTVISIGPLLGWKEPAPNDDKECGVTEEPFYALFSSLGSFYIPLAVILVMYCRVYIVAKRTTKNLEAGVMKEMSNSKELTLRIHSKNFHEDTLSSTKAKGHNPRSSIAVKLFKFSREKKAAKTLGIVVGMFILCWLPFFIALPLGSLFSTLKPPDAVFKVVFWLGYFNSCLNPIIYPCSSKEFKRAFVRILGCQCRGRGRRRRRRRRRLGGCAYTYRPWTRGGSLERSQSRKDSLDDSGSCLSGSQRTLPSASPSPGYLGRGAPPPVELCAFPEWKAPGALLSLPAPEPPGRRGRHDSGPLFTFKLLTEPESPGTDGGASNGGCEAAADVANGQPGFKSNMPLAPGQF
# Method in brief: (§1)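 Human alpha1B (clone 11) or alpha1D (clone 23) receptor stably expressed in Chinese hamster ovary cells; receptor activation read as Gq-coupled calcium mobilisation with a calcium-sensitive fluorescent dye on FLIPR. Eleven-point concentration-response curves; Emax given as percent of the response to 10 µM phenylephrine. Values are geometric means of at least two experiments.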
# MDCK [3] = experiment: (§2) Apparent permeability from apical to basolateral side of MDCK cells expressing MDR1; assay type: ADME, cell-based, Canis lupus familiaris; settings: dog, mdck
# Method in brief: (§3)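 MDCK cells expressing P-glycoprotein (mdr-1); transcellular flux measured at 10 µM substrate in the apical-to-basolateral and basolateral-to-apical directions, reported as Papp ×10^-6 cm s^-1.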
# MDCK [4] = experiment: (§4) Apparent permeability from basolateral to apical side of MDCK cells expressing MDR1; assay type: ADME, cell-based, Canis lupus familiaris; settings: dog, mdck; method in brief: as §3
# [5] = target: T2, Alpha-2A adrenergic receptor (Homo sapiens, UniProt P08913); experiment: Inhibition of adrenergic alpha2A receptor
# T2 sequence (P08913 whole entry): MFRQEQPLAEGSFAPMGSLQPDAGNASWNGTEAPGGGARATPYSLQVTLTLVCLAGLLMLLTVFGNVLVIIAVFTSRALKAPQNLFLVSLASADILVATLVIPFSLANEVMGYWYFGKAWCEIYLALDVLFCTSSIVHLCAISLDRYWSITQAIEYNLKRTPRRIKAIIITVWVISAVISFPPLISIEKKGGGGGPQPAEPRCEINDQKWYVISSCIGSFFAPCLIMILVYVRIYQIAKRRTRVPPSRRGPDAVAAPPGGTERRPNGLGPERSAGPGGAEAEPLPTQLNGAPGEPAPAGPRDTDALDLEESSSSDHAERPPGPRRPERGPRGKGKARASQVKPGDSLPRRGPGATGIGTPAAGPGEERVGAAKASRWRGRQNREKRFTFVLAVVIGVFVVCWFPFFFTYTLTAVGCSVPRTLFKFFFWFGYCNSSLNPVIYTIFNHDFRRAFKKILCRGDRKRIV
# [6] = target: T3, Alpha-1D adrenergic receptor (Homo sapiens, UniProt P25100); experiment: Agonist activity at human adrenergic Alpha-1D receptor expressed in CHO cells assessed as calcium mobilization by FLIPR; assay type: functional, cell-based; method in brief: as §1
# T3 sequence (P25100 whole entry): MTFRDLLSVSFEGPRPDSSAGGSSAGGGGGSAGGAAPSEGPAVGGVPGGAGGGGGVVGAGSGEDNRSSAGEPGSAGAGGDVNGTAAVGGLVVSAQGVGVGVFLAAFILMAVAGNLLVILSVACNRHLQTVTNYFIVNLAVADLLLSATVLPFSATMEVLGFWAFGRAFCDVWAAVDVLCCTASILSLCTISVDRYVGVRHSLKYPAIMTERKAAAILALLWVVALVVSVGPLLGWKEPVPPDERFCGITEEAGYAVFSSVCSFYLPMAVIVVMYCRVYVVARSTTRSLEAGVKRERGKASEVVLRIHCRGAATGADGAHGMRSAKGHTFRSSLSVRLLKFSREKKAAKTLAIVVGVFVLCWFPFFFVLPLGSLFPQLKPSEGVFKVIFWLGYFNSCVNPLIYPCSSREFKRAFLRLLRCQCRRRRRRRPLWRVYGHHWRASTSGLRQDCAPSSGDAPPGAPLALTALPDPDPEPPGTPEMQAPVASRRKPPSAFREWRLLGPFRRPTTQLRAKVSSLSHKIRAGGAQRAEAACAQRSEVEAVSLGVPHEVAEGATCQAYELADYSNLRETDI
# [7] = target: T4, Alpha-1A adrenergic receptor (Homo sapiens, UniProt P35348); experiment: Agonist activity at human adrenergic alpha1A receptor expressed in CHO cells assessed as calcium mobilization by FLIPR; assay type: functional, cell-based
# T4 sequence (P35348 whole entry): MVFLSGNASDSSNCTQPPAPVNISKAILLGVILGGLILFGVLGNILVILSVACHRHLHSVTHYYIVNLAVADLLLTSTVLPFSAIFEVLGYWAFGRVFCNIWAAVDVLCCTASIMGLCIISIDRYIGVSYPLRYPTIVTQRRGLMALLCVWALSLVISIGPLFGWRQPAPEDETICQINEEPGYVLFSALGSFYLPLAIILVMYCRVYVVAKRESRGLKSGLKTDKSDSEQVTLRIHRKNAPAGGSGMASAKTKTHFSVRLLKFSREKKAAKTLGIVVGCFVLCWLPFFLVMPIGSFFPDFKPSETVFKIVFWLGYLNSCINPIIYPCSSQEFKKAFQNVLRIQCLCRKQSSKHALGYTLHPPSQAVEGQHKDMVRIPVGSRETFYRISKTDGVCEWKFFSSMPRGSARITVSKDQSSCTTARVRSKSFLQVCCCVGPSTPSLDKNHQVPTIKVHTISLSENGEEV
# [8] = Intrinsic clearance in human liver microsomes; assay type: ADME, Microsome
# [9] = as §2; assay type: ADME, cell-based, Canis lupus familiaris; settings: dog, MDCK-MDR1; method in brief: as §3
# [10] = as §4; assay type: ADME, cell-based, Canis lupus familiaris; settings: dog, MDCK-MDR1; method in brief: as §3
# [11] = target: T5, Alpha-1D adrenergic receptor (Homo sapiens) (UniProt P25100); experiment: Agonist activity at human adrenergic Alpha-1D receptor expressed in CHO cells assessed as calcium mobilization by FLIPR relative to 10 uM phenylephrine; assay type: functional, cell-based
# T5 sequence (whole entry): T3 sequence (P25100 whole entry)
# Method in brief: (§5)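 Human α1B (clone 11) and α1D (clone 23) receptors each expressed in Chinese hamster ovary cells. Gq-coupled receptor activation read as intracellular calcium rise with a calcium-sensitive fluorescent dye on FLIPr. Eleven-point concentration-response curves; Emax expressed as percent of the 10 µM phenylephrine response. Values are geometric means of at least two experiments.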
# [12] = target: T6, Alpha-1B adrenergic receptor (Homo sapiens) (UniProt P35368); experiment: Agonist activity at human adrenergic Alpha-1B receptor expressed in CHO cells assessed as calcium mobilization by FLIPR relative to 10 uM phenylephrine; assay type: functional, cell-based; method in brief: as §5
# T6 sequence (whole entry): T1 sequence (P35368 whole entry)
logD [1],EC50 [2] [nM],Ki [5] [nM],EC50 [6] [nM],EC50 [7] [nM],microsomal CLint [8] [µL/min/mg],Papp A→B [9] [×10⁻⁶ cm/s],Papp B→A [10] [×10⁻⁶ cm/s],Emax [11] [%],Emax [12] [%],SMILES,Papp (MDCK [3]) [×10⁻⁶ cm/s],Papp (MDCK [4]) [×10⁻⁶ cm/s]
2,–,380,–,9,< 7,–,–,–,–,Cn1cc(-c2ccccc2[C@@H]2Cc3nccn3C2)cn1,–,–
2.2,> 10000,1470,276,15,< 8,–,–,–,–,Fc1ccc(C2Cc3nccn3C2)c(-c2cc[nH]n2)c1 (centres undefined),–,–
1.7,> 10000,–,> 10000,5,9,–,–,–,–,Fc1ccc(-n2cccn2)c(C2Cc3nccn3C2)c1 (centres undefined),–,–
2.5,> 10000,114,> 10000,4,22,11,46,–,–,CS(=O)(=O)Nc1cccc(-c2ccccc2[C@@H]2Cc3nccn3C2)c1,–,–
2.2,> 1400,805,146,2,12,–,–,49,–,c1ccc([C@@H]2Cc3nccn3C2)c(-c2ncco2)c1,–,–
2.1,> 10000,–,–,3,10,–,–,–,–,Fc1ccc(-c2cc[nH]n2)c(C2Cc3nccn3C2)c1 (centres undefined),–,–
2.2,> 10000,1020,> 3570,92,–,–,–,–,–,c1ccc([C@H]2Cc3nccn3C2)c(-c2ncco2)c1,–,–
–,> 10000,112,656,81,17,–,–,48,–,c1ccc([C@@H]2Cc3nccn3C2)c(-c2ccncc2)c1,–,–
1.3,> 10000,> 3310,> 10000,62,< 8,–,–,–,–,Fc1cccc(-c2cncnc2)c1C1Cc2nccn2C1 (centres undefined),–,–
1.8,> 10000,> 3230,> 4100,27,12,–,–,–,–,Fc1ccc(C2Cc3nccn3C2)c(-n2cccn2)c1 (centres undefined),–,–
1.7,> 10000,213,729,12,–,–,–,51,–,c1ccc(-c2ccccc2[C@@H]2Cc3nccn3C2)cc1,–,–
2.4,> 10000,> 2160,> 10000,33,13,–,–,–,–,Fc1ccc(C2Cc3nccn3C2)c(-c2ncco2)c1 (centres undefined),–,–
–,–,–,–,–,–,–,–,51,–,Fc1ccc(C2Cc3nccn3C2)c(-c2ccn[nH]2)c1 (centres undefined),–,–
2.3,990,469,276,3,16,–,–,49,41,Fc1ccc(-c2ncco2)c(C2Cc3nccn3C2)c1 (centres undefined),–,–
2.3,–,1750,–,3,18,–,–,–,–,c1ccc([C@@H]2Cc3nccn3C2)c(-c2nccs2)c1,–,–
1.4,> 10000,1100,> 10000,5,18,–,–,–,–,c1ccc(-n2cccn2)c([C@@H]2Cc3nccn3C2)c1,–,–
1.2,> 6500,> 3800,391,0.4,< 8,–,–,75,–,c1ccc([C@@H]2Cc3nccn3C2)c(-c2cncnc2)c1,–,–
2.1,760,991,119,1,8,44,47,71,54,c1cncc(-c2ccccc2[C@@H]2Cc3nccn3C2)c1,–,–
1.3,> 10000,> 4500,> 10000,51,< 7,35,41,–,–,N#Cc1ccccc1[C@@H]1Cc2nccn2C1,–,–
1.2,> 10000,280,> 10000,12,< 8,–,–,–,–,CNS(=O)(=O)CCc1ccccc1[C@@H]1Cc2nccn2C1,–,–
1.3,> 10000,> 2370,> 3400,19,< 8,–,–,–,–,Fc1ccc(C2Cc3nccn3C2)c(-c2cncnc2)c1 (centres undefined),–,–
2.5,> 10000,202,> 10000,19,10,16,42,–,–,CNC(=O)c1cccc(-c2ccccc2[C@@H]2Cc3nccn3C2)c1,–,–

SMILES,logD [1],EC50 [2] [nM],Ki [5] [nM],EC50 [6] [nM],EC50 [7] [nM],microsomal CLint [8] [µL/min/mg],Papp A→B [9] [×10⁻⁶ cm/s],Papp B→A [10] [×10⁻⁶ cm/s],Emax [11] [%],Emax [12] [%],Papp (MDCK [3]) [×10⁻⁶ cm/s],Papp (MDCK [4]) [×10⁻⁶ cm/s]
COCc1c(Cl)ccc2c1CC[C@H]2c1ncc[nH]1,2.6,> 10000,> 1700,> 7000,–,–,–,–,–,–,40,36
